BCLXL inh = inhibitors of human Bcl-xL | Q07817 | GST-Bcl-xL / FITC-Bim BH3 peptide fluorescence polarization | inhibition, % at 10.9 µM | 320,000 compounds, 0.7% hits;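 active = inhibition above the mean of all tested compounds plus 3 SD, cutoff set per campaign, cut at about 30% in these data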;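 note: 0% = DMSO wells and 100% = unlabeled Bim-BH3 peptide competitor; inhibitors lower millipolarization by displacing the labeled peptide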
IMP-1 inhibitor = blocks Pseudomonas aeruginosa IMP-1 metallo-beta-lactamase; purified IMP-1, nitrocefin hydrolysis, epi-absorbance fluorescence; inhibition, % at 5.6 µM; 290,000 compounds, 0.45% hits;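 active = inhibition above the mean plus 3 SD of all compounds in the same screening run, cut at about 4.5% in these data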;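 note: 0% = IMP-1 with DMSO and 100% = DMSO wells lacking enzyme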
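System: purified IMP-1; amount: IMP-1 0.2 nM before substrate addition; compound: single dose, 5.6 µM; times: 25 °C, 15 min preincubation, 25 min reaction; signal: Epi-absorbance via hydrolysed-nitrocefin quenching of white-plate fluorescence, 480/530 nm, EDTA stop; benchmarks: DMSO with and without IMP-1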
EBV gp42 block = blocks Epstein-Barr virus glycoprotein 42 binding | Q1HVG2 | Fluorescence polarization binding assay, mP read-out | 220,000 compounds, 0.42% hits | inhibition, % (tested at 21.74 µM); in the data active = inhibition above about 50%
MEX-5 binding = C. elegans MEX-5 TCR-2 RNA binding activity; MEX-5/FITC-TCR2 RNA binding, fluorescence polarization; stronger effect = lower value; 300,000 compounds, 0.38% hits; activity score (negative = inhibition of binding), % at 10 µM; Q9XUB2;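 active = inhibition past about -25% in most replicates, and total fluorescence under double the plate's negative control median, limit read from the data; inconclusive = replicates evenly split on the limit, or fluorescence at least double controls; inactive = too little inhibition in most replicates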;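 note: 0% = DMSO and -100% = 5 µM competing unlabeled TCR2 RNA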
VIM-2 inhibitor = blocks Pseudomonas aeruginosa VIM-2 metallo-beta-lactamase; inhibition, % at 5.6 µM; purified VIM-2, nitrocefin hydrolysis, epi-absorbance fluorescence; 290,000 compounds, 0.89% hits;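 active = inhibition above the mean of all tested compounds plus 3 SD, cutoff set per screening run, cut at about 7.5% in these data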;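 note: red hydrolysis product quenches plate fluorescence so inhibitors raise well fluorescence; 0% = enzyme with DMSO and 100% = DMSO without enzyme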
GLD-1 TGE inh = GLD-1-TGE RNA interaction inhibition (C. elegans); AID 2280; 320,000 compounds, 0.44% hits; Q17339; purified GLD-1 + fluorescein TGE RNA, fluorescence polarization; inhibition, % at 5.96 µM;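 active = percent inhibition above a per-plate cutoff, the plate mean of test compounds plus 3 SD, cut at about 30% in these data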;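 note: 0% = DMSO wells with GLD-1 and probe and 100% = wells lacking GLD-1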
Target sequence (Q17339 whole entry, looked up): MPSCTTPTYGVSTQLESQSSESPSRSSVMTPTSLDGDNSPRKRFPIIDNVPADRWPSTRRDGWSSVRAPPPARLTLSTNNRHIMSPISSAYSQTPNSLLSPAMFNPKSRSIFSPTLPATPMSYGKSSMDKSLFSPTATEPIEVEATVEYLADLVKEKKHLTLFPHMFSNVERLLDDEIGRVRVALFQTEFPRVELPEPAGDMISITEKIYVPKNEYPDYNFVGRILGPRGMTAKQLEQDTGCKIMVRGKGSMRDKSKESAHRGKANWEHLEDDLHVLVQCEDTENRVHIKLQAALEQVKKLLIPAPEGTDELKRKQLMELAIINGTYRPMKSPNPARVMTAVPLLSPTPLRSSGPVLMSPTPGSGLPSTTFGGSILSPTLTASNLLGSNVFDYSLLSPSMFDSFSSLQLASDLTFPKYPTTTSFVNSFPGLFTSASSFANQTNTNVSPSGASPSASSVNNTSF
Starred values were filed as active, the others as inactive; u = inconclusive; x = not tested or not shown; + = active, no number. Shown are actives, neighbours in structure and some others; about 2.2% of the full set was active somewhere.

SMILES	BCLXL inh	IMP-1 inhibitor	EBV gp42 block	MEX-5 binding	VIM-2 inhibitor	GLD-1 TGE inh
CCN(CC)C(=O)Cn1cc(C(=O)C(=O)NCCc2c[nH]c3ccccc23)c2ccccc21	-2	-2	x	-1	2	2
CCOc1ccc(NC(=S)NNC(=O)c2ccc(Br)cc2)cc1	6	-4	-17	0	-3	-9
COc1ccc(N=Cc2c(O)n(-c3ccc(OC)cc3)c(=O)c3ccccc23)cc1	6	-3	-8	-4	-1	-10
CCOc1ccc2nc(SCC(=O)N3c4ccccc4Sc4ccccc43)c(C#N)cc2c1	55*	0	-48	0	-1	48*
N=c1c(C(=O)NCCN2CCOCC2)cc2c(=O)n3ccccc3nc2n1Cc1ccc(F)cc1	-5	-4	x	-8	8.1*	-9
Cc1noc(NS(=O)(=O)c2ccc(NC(=O)/C=C/c3ccccc3)cc2)c1C	x	x	x	x	x	4
O=C(Nc1ccccc1N1CCN(C(=O)c2ccccc2)CC1)c1ccc(Br)o1	8	5.9*	x	1	-3	-1
Nc1ncnc2c1ncn2[C@@H]1O[C@H](CNCc2c(OCc3ccccc3F)ccc3ccccc23)[C@@H](O)[C@H]1O	x	x	x	x	x	1
CCCc1cc(C(=O)OC)c(NC(=O)CCCC(=O)O)s1	2	-6	11	2	-5	3
CCCCN1C(=O)/C(=C/C=C2\N(C)c3ccccc3C2(C)C)SC1=S	-43	4	+	x	3	11
CCCCC1=CC2=C(c3ccco3)C(=O)C(C)(OC(=O)c3ccc(OC)cc3)C(=O)C2=CN1Cc1ccccc1 (stereo not drawn)	37*	x	52*	-8	x	44*
COc1ccc2nc(N3CCCC3)c(C#N)cc2c1	74*	-2	127*	3	1	49*
Oc1c(Br)cc(Br)cc1CNc1cnc2ccccc2c1	6	14*	x	-1	3	12
Cc1ccc(N/C=C/C(=O)c2sc(-c3ccccc3)nc2C)cc1	-24	0	-30	-38*	-1	9
O=C(Nc1scc(-c2cccs2)c1C(=O)O)c1cccs1	11	15*	-10	-1	3	-3
N#Cc1c(C(F)(F)F)cc(-c2ccc(F)cc2)nc1SCC(=O)O	5	-1	-4	4	-3	-3
Cc1cccc(-c2cc3nc(C)cc(NCCCN(C)C)n3n2)c1	-4	-1	-5	0	6	-9
CCOC(=O)C(=CNc1ccc(-c2ccco2)c(Cl)c1)C(=O)OCC	1	6.4*	-19	9	1	-6
Cc1ccc(SCC(=O)OCC(=O)N(CC(C)C)c2c(N)n(Cc3ccccc3)c(=O)[nH]c2=O)c(C)c1	2	x	x	-1	x	12
COC(=O)c1ccc(C2=NOC(C)(c3nnc(Cc4ccccc4)o3)C2)cc1 (stereo not drawn)	0	x	x	2	x	12
CCOC(=O)C1CCN(c2ncnc3c2[nH]c2cccc(OC)c23)CC1	-2	-3	-12	1	8.4*	6
Nc1c(NCc2ccccc2)c(=O)[nH]c(=O)n1Cc1ccccc1	70*	-3	7	-18	-4	86*
Cc1ccc(C(=O)/C=C/c2c[nH]c3ccccc23)cc1	1	-4	-29	-3	0	-18
COc1ccc(Sc2ccccc2CN(C)C)cc1OC	2	-3	7	-3	0	-8
CC(=O)N=c1c(C#N)cc2c(=O)n3cccc(C)c3nc2n1CCCOC(C)C	16	0	2	-26*	0	0
SMILES	BCLXL inh	IMP-1 inhibitor	EBV gp42 block	MEX-5 binding	VIM-2 inhibitor	GLD-1 TGE inh
COc1ccccc1-n1c(C)c2c(OC)cccc(=O)c2c1C	39*	1	6	1	9.2*	30
COc1ccc(CCn2c(=N)c(C(=O)NC3CCCC3)cc3c(=O)n4ccccc4nc32)cc1OC	-6	-2	x	-4	10*	-12
Cc1cccc(-n2c(-c3ccoc3C)n[nH]c2=S)c1	-9	-1	-4	5	9.1*	-5
Cc1ccccc1NC(=O)c1cc2c(=O)n3cccc(C)c3nc2s1	4	-2	x	-1	9.2*	5
CS(=O)(=O)c1ccc(Cl)c(NC(=O)c2cc(=O)[nH]c3ccc(S(=O)(=O)N4CCOCC4)cc23)c1	-1	x	x	-1	x	2
CCc1ccc(N2C(=O)CN(Cc3sccc3C)C2=S)cc1	6	-1	9	2	-2	1
Nc1c(C(=O)N/N=C/c2cccnc2)oc2nc(-c3ccco3)cc(-c3ccco3)c12	68*	0	19	-6	-1	29
CN1CCN(c2nc(-c3ccccc3)c3cc(Cl)ccc3n2)CC1	-2	-4	14	1	4	3
Cc1ccc2nc3sc(C(=O)N4CCCc5ccccc54)c(N)c3cc2c1	-8	-4	46	-35*	-1	-19
CS(=O)(=O)Nc1cccc(C2=NN(C(=O)c3cccc([N+](=O)[O-])c3)C(c3cccs3)C2)c1 (stereo not drawn)	-16	-1	x	-4	-1	-27
CCC(C)(C)C1CCc2[nH]nc(C(=O)NCc3ccc(OC)cc3)c2C1 (stereo not drawn)	1	x	x	x	x	4
Cc1ncc(/C=C2\C(=O)Nc3ccccc32)[nH]1	2	-2	-4	-40*	-3	-3
Cc1c(C)c2ccc(OCC(=O)NCCN3CCOCC3)c(C)c2oc1=O	4	0	x	0	11*	3
Cc1cc(C)n2cc(CSCc3ccccc3)nc2n1	10	-3	2	0	2	8
COc1ccc(C)cc1S(=O)(=O)N1CCCC(C(=O)N2CCN(c3ccccc3)CC2)C1 (stereo not drawn)	12	-3	x	2	-1	-2
CCOC(=O)c1oc2cc(OCC(=O)OC)ccc2c(=O)c1-c1ccc(OC)c(OC)c1	2	-3	51*	0	-1	4
O=C(c1coc(=O)c(Br)c1)N1CCCc2ccccc21	21	-3	x	-27*	-3	0
O=C(C1=NN[C@@H]2C(=O)N(c3cccc(F)c3)C(=O)[C@H]12)c1ccc2ccccc2n1	2	-3	5	2	-6	-1
OCCNc1nc(Nc2ccc(Br)cc2)nc2ccccc12	4	-2	56*	-1	1	2
Cn1c(=O)c(-c2cc(Br)ccc2N)nc2ccccc21	3	-3	-17	0	0	-1
Cc1cc(=O)oc2c(CN(C)Cc3ccccc3)c(O)ccc12	3	-6	-3	0	0	1
O=C(O)c1cc(-n2nnnc2SCc2ccccc2F)ccc1Cl	2	-2	14	1	10*	6
CC(=O)c1cccc(Nc2c3c(nc4ccccc24)CCC3)c1	3	-1	x	-1	10*	-9
O=C(CCNC(=O)c1ccccc1Cl)Nc1ccc(S(=O)(=O)Nc2nccs2)cc1	x	x	x	x	x	-4

Assay outcomes: PubChem BioAssay, several laboratories
